Measured values: PMC9273405 (Burns & Trauma, 2022)

Assays:
[1] = tested on: full-thickness injury skin wounds in mice; assay: Full-thickness injury skin wound healing in mice; type: in vivo, mouse
Summary of the method: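 Mice were anaesthetised with 1% pentobarbital sodium (0.1 ml/20 g) and given two round 8 × 8 mm dorsal skin wounds. Wounds were treated topically twice daily with 20 μl of vehicle, peptide (0.5, 5 or 50 nM) or EGF (50 nM). Residual wound area was measured from images as a percentage of initial area. New epidermis and granulation tissue thickness were measured from H&E sections on days 4 and 8. Six mice per group.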

[2] = tested on: scald wounds in mice skin; assay: Scald wound repair in mouse skin; type: in vivo; details: 50 nM; for re-epithelialization rate: scald wound

B1: epidermal growth factor (protein, UniProt P01133 23-1207, looked up)
Pro-epidermal growth factor: PQHWSCPEGTLAGNGNSTCVGPAPFLIFSHGNSIFRIDTEGTNYEQLVVDAGVSVIMDFHYNEKRIYWVDLERQLLQRVFLNGSRQERVCNIEKNVSGMAINWINEEVIWSNQQEGIITVTDMKGNNSHILLSALKYPANVAVDPVERFIFWSSEVAGSLYRADLDGVGVKALLETSEKITAVSLDVLDKRLFWIQYNREGSNSLICSCDYDGGSVHISKHPTQHNLFAMSLFGDRIFYSTWKMKTIWIANKHTGKDMVRINLHSSFVPLGELKVVHPLAQPKAEDDTWEPEQKLCKLRKGNCSSTVCGQDLQSHLCMCAEGYALSRDRKYCEDVNECAFWNHGCTLGCKNTPGSYYCTCPVGFVLLPDGKRCHQLVSCPRNVSECSHDCVLTSEGPLCFCPEGSVLERDGKTCSGCSSPDNGGCSQLCVPLSPVSWECDCFPGYDLQLDEKSCAASGPQPFLLFANSQDIRHMHFDGTDYGTLLSQQMGMVYALDHDPVENKIYFAHTALKWIERANMDGSQRERLIEEGVDVPEGLAVDWIGRRFYWTDRGKSLIGRSDLNGKRSKIITKENISQPRGIAVHPMAKRLFWTDTGINPRIESSSLQGLGRLVIASSDLIWPSGITIDFLTDKLYWCDAKQSVIEMANLDGSKRRRLTQNDVGHPFAVAVFEDYVWFSDWAMPSVMRVNKRTGKDRVRLQGSMLKPSSLVVVHPLAKPGADPCLYQNGGCEHICKKRLGTAWCSCREGFMKASDGKTCLALDGHQLLAGGEVDLKNQVTPLDILSKTRVSEDNITESQHMLVAEIMVSDQDDCAPVGCSMYARCISEGEDATCQCLKGFAGDGKLCSDIDECEMGVPVCPPASSKCINTEGGYVCRCSEGYQGDGIHCLDIDECQLGEHSCGENASCTNTEGGYTCMCAGRLSEPGLICPDSTPPPHLREDDHHYSVRNSDSECPLSHDGYCLHDGVCMYIEALDKYACNCVVGYIGERCQYRDLKWWELRHAGHGQQQKVIVVAVCVVVLVMLLLLSLWGAHYYRTQKLLSKNPKNPYEESSRDVRSRRPADTEDGMSSCPQPWFVVIKEHQDLKNGGQPVAGEDGQAADGSMQPTSWRQEPQLCGMGTEQGCWIPVSSDKGSCPQVMERSFHMPSYGTQTLEGGVEKPHSLLSANPLWQQRALDPPHQMELTQ
modifications: Pro-epidermal growth factor
[1]; 50 nM, 20 μl topical twice a day, day 8 post-operation, n = 6 (vehicle 71 ± 3%)
  skin wound healing rate: 87 ± 2%
[1]; day 4, H&E staining, n = 6 (vehicle 119 ± 7)
  thickness of new epidermis: 58 ± 2 μm
[1]; day 4, H&E staining, n = 6 (vehicle 505 ± 46)
  thickness of granulation tissue: 317 ± 82 μm
[1]; day 8, H&E staining, n = 6 (vehicle 86 ± 7)
  thickness of new epidermis: 38 ± 10 μm
[1]; day 8, H&E staining, n = 6 (vehicle 982 ± 8)
  thickness of granulation tissue: 719 ± 54 μm
[2]; 20 μl topical, day 12 after operation, n = 6 (vehicle 40 ± 4%)
  regeneration rate of scald wounds: 78 ± 5%
[2]; day 8, H&E staining, n = 6 (vehicle 15 ± 3%)
  re-epithelialization rate: 38 ± 3%
[2]; day 12, H&E staining, n = 6 (vehicle 42 ± 2%)
  re-epithelialization rate: almost complete re-epithelialization
